Test results as given in ChEMBL document CHEMBL3414525, “Macrocyclic compounds as anti-cancer agents: design and synthesis of multi-acting inhibitors against HDAC, FLT3 and JAK2” (Eur J Med Chem, 2015).
pIC50: −log10 of the molar value. The source made the active and inactive calls. The rule behind the calls is not given here.

Columns and labels:
[1] = molecular target: Histone deacetylase; experiment: Inhibition of HDAC (unknown origin) using Fluor de Lys substrate after 2 hrs by microplate reader; type: protein assay, Homo sapiens
[2] = Antiproliferative activity against human HL60 cells assessed as growth inhibition after 48 hrs by CellTiter-Glo assay; type: functional; conditions: HL-60, 48 h
[3] = tested on: K562; experiment: Antiproliferative activity against human K562 cells assessed as growth inhibition after 48 hrs by CellTiter-Glo assay; type: functional; conditions: K562, 48 h
[4] = tested on: HEL; experiment: Antiproliferative activity against human HEL cells assessed as growth inhibition after 48 hrs by CellTiter-Glo assay; type: functional
[5] = molecular target: T1, Receptor-type tyrosine-protein kinase FLT3 (Homo sapiens, UniProt P36888); experiment: Inhibition of human recombinant FLT3 after 1 hr by LanthaScreen assay platform
T1 sequence (P36888 whole entry): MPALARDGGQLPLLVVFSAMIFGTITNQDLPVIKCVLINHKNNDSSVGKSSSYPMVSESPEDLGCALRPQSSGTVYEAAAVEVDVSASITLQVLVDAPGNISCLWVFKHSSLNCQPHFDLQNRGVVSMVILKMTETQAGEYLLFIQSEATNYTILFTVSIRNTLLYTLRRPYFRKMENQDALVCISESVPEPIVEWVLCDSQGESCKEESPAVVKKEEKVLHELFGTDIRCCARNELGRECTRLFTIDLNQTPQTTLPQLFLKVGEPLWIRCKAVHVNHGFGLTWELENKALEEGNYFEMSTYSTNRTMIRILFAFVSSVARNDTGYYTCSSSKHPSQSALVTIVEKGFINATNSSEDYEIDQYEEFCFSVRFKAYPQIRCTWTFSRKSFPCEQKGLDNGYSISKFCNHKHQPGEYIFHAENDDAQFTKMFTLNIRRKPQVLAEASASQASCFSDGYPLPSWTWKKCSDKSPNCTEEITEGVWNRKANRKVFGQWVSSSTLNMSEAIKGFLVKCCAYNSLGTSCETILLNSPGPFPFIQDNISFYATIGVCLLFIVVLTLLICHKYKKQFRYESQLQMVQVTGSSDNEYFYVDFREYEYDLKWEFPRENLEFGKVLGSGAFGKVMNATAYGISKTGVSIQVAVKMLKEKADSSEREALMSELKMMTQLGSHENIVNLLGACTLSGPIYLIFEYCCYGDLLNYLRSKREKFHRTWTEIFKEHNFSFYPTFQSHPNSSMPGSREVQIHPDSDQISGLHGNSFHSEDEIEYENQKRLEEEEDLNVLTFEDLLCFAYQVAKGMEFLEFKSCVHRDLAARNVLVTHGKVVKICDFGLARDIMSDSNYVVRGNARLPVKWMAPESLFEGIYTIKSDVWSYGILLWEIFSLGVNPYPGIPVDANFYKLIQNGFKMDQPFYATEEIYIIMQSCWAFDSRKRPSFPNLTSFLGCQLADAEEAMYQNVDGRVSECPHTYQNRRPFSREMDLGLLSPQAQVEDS
Procedure, shortened: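 TR-FRET binding format. Recombinant FLT3 incubated 1 h at room temperature with Eu-anti-His antibody, Alexa Fluor 647-labelled kinase tracer 236 and varied compound concentrations. Signal read as the 665/615 nm emission ratio. Values are means ± SD of three independent experiments.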

[6] = molecular target: T2, Tyrosine-protein kinase JAK2 (Homo sapiens, UniProt O60674); experiment: Inhibition of human recombinant JAK2 using Z'LYTETry6 peptide substrate after 1 hr by microplate reader
[7] = tested on: MV4-11; experiment: Antiproliferative activity against human MV4-11 cells assessed as growth inhibition after 48 hrs by CellTiter-Glo assay; type: functional; conditions: MV4-11, 48 h
[8] = Antiproliferative activity against human HCT116 cells assessed as growth inhibition after 48 hrs by SRB assay; type: functional; conditions: HCT-116, 48 h
[9] = tested on: MCF7; experiment: Antiproliferative activity against human MCF7 cells assessed as growth inhibition after 48 hrs by SRB assay; type: functional; conditions: MCF7, 48 h
[10] = tested on: MDA-MB-435; experiment: Antiproliferative activity against human MDA-MB-435 cells assessed as growth inhibition after 48 hrs by SRB assay; type: functional; conditions: MDA-MB-435, 48 h
[11] = tested on: NCI-H460; experiment: Antiproliferative activity against human NCI-H460 cells assessed as growth inhibition after 48 hrs by SRB assay; type: functional; conditions: NCI-H460, 48 h
[12] = Antiproliferative activity against human OVCAR5 cells assessed as growth inhibition after 48 hrs by SRB assay; type: functional; conditions: OVCAR-5, 48 h
[13] = molecular target: Histone deacetylase (Homo sapiens) (UniProt Q13547+O15379+Q9UBN7+Q92769+Q9UQL6+Q8WUI4+Q9BY41+Q96DB2+P56524+Q9UKV0+Q969S8); experiment: Induction of HDAC-mediated histone H3 acetylation in human MV4-11 cells after 24 hrs by Western blot analysis; type: cell-based
Procedure, shortened: (§1)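 Cells plated at 0.2 × 10⁶ per mL with or without varied compound concentrations, incubated 24 h, then lysed in whole-cell lysis buffer. Total extracts run on SDS-PAGE and western blotted with antibodies to acetyl-histone H3, acetyl-tubulin, tubulin, phospho-FLT3 Y591, phospho-JAK2 Y1007/1008, phospho-STAT5 Y694 and phospho-AKT T308. HRP-labelled secondary antibodies used for detection.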

[14] = molecular target: Tubulin (Homo sapiens) (UniProt P68371+Q9H4B7+P0DPH7+P68366+Q13509+Q71U36+P04350+Q3ZCM7+P07437+P68363+Q9BQE3+Q6PEY2+Q13885+Q9BVA1+Q9BUF5); experiment: Induction of tubulin acetylation in human MV4-11 cells after 24 hrs by Western blot analysis; type: cell-based; procedure, shortened: as §1
[15] = molecular target: T2, Tyrosine-protein kinase JAK2; experiment: Decrease in JAK2 phosphorylation in human HEL cells at 0.1 to 0.5 uM after 24 hrs by Western blot analysis; type: cell-based; procedure, shortened: as §1
[16] = tested on: MV4-11; experiment: Inhibition of STAT5 phosphorylation in human MV4-11 cells after 24 hrs by Western blot analysis; type: cell-based; procedure, shortened: as §1
[17] = tested on: MV4-11; experiment: Inhibition of AKT phosphorylation in human MV4-11 cells after 24 hrs by Western blot analysis; type: cell-based; procedure, shortened: as §1
[18] = molecular target: Receptor-type tyrosine-protein kinase FLT3 (Homo sapiens) (UniProt P36888); conditions: HEL, 0.1 to 0.5 uM

T2 sequence (O60674 whole entry): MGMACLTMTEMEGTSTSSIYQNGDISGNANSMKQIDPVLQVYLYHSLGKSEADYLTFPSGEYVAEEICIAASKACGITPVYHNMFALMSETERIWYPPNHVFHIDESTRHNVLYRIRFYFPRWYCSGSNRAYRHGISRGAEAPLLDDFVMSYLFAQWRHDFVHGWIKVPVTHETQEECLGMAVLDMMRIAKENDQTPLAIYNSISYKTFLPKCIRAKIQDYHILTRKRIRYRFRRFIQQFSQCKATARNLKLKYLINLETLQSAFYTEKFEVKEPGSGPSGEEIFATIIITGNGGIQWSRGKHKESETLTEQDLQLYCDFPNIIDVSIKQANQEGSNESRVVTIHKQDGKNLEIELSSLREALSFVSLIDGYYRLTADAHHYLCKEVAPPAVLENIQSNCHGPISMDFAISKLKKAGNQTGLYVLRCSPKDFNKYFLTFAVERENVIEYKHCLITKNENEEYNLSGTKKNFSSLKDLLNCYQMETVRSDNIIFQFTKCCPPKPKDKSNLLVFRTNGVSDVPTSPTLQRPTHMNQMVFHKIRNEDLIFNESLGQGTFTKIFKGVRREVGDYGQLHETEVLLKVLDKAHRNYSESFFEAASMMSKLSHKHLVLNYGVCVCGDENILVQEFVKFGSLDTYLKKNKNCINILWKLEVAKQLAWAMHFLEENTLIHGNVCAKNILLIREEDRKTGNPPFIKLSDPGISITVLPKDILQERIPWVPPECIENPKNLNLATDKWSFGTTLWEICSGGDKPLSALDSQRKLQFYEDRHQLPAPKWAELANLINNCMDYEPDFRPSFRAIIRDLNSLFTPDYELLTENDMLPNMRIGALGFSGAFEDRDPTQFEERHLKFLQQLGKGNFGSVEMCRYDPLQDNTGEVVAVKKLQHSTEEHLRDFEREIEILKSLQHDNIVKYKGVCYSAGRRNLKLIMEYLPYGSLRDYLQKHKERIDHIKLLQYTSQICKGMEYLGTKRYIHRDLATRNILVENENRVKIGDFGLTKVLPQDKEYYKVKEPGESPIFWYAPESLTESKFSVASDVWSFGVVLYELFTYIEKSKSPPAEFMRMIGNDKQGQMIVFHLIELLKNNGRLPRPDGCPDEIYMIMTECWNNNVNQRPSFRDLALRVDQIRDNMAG

Structure (SMILES) | IC50 [1] | GI50 [3] | pIC50 [5] | pIC50 [6] | GI50 [7] | GI50 [9] | GI50 [10] | GI50 [11] | Activity [13] | Activity [14] | inhibition [15] | inhibition [18] | GI50 [2] | GI50 [4] | GI50 [8] | GI50 [12] | inhibition [16] | inhibition [17]
O=C(CCCCN1C/C=C/CCOc2cccc(c2)-c2ccnc(n2)Nc2cccc(c2)C1)NO | 251 nM | 2450 nM | 6.74 | 6.53 | 660 nM | 1130 nM | 2720 nM | 1770 nM | – | – | – | – | 3030 nM | 510 nM | 1530 nM | 1220 nM | – | –
O=C(CCCCCCCC(=O)N1C/C=C/COCc2cccc(c2)-c2ccnc(n2)Nc2cccc(c2)C1)NO | 334 nM | 2640 nM | 6.57 | 6.08 | 780 nM | – | – | – | – | – | – | – | 1660 nM | 4780 nM | – | – | – | –
O=C(CCCCCCC(=O)N1C/C=C/COCc2cccc(c2)-c2ccnc(n2)Nc2cccc(c2)C1)NO | 293 nM | 4390 nM | 6.08 | 6.16 | 1410 nM | – | – | – | – | – | – | – | 2870 nM | 5030 nM | – | – | – | –
O=C(CCCCC(=O)N1C/C=C/COCc2cccc(c2)-c2ccnc(n2)Nc2cccc(c2)C1)NO | 402 nM | 4970 nM | 6.66 | 6.26 | 2060 nM | – | – | – | – | – | – | – | 4430 nM | 2940 nM | – | – | – | –
O=C(CCCCCN1C/C=C/CCOc2cccc(c2)-c2ccnc(n2)Nc2cccc(c2)C1)NO | 152 nM | 2320 nM | 6.97 | 5.98 | 530 nM | 1320 nM | 2630 nM | 1600 nM | – | – | – | – | 2620 nM | 2260 nM | 1330 nM | 1420 nM | – | –
O=C(CCCCCCC(=O)N1C/C=C/CCOc2cccc(c2)-c2ccnc(n2)Nc2cccc(c2)C1)NO | 310 nM | 4790 nM | 5.90 | 6.25 | 5890 nM | – | – | – | – | – | – | – | 6730 nM | 5250 nM | – | – | – | –
O=C(CCCCCCC(=O)Nc1ccccc1)NO [VORINOSTAT] | – | – | < 5.00 | < 5.00 | – | – | – | – | – | – | – | – | – | – | – | – | – | –

The remaining compounds from weak to strong by GI50 [3], led by results:

IC50 [1] | GI50 [3] | pIC50 [5] | pIC50 [6] | GI50 [7] | GI50 [9] | GI50 [10] | GI50 [11] | Activity [13] | Activity [14] | inhibition [15] | inhibition [18] | Structure (SMILES) | GI50 [2] | GI50 [4] | GI50 [8] | GI50 [12] | inhibition [16] | inhibition [17]
123 nM | 2090 nM | 6.54 | 6.23 | 520 nM | – | – | – | – | – | – | – | O=C(CCCCCN1C/C=C/COCc2cccc(c2)-c2ccnc(n2)Nc2cccc(c2)C1)NO | 2300 nM | 680 nM | – | – | – | –
355 nM | 2020 nM | – | – | – | – | – | – | – | – | – | – | O=C(CCCCCCCC(=O)N1C/C=C/CCOc2cccc(c2)-c2ccnc(n2)Nc2cccc(c2)C1)NO | 1950 nM | 6260 nM | – | – | – | –
158 nM | 1830 nM | 6.66 | 6.41 | 370 nM | 1070 nM | 1880 nM | 1420 nM | – | – | – | – | O=C(CCCCN1C/C=C/COCc2cccc(c2)-c2ccnc(n2)Nc2cccc(c2)C1)NO | 2050 nM | 490 nM | 810 nM | 1130 nM | – | –
848 nM | 1440 nM | 6.25 | 6.61 | 1010 nM | 2090 nM | 2410 nM | 2250 nM | – | – | – | – | O=C(CCCCC(=O)N1C/C=C/CCOc2cccc(c2)-c2ccnc(n2)Nc2cccc(c2)C1)NO | 1270 nM | 2110 nM | 1590 nM | 1520 nM | – | –
– | 1230 nM | 7.38 | 6.77 | 660 nM | – | – | – | – | – | – | – | CN1C/C=C/CCOc2cccc(c2)-c2ccnc(n2)Nc2cccc(c2)C1 [ZOTIRACICLIB] | 1130 nM | 790 nM | – | – | – | –
87 nM | 1020 nM | 7.06 | 6.16 | 270 nM | 950 nM | 1770 nM | 1070 nM | Dose-dependent effect | Dose-dependent effect | Active | Dose-dependent effect | O=C(CCCCCCN1C/C=C/CCOc2cccc(c2)-c2ccnc(n2)Nc2cccc(c2)C1)NO | 1030 nM | 340 nM | 820 nM | 1220 nM | Dose-dependent effect | Dose-dependent effect
159 nM | 940 nM | 6.66 | 6.21 | 320 nM | 1130 nM | 1500 nM | 1190 nM | – | – | – | – | O=C(CCCCCCN1C/C=C/COCc2cccc(c2)-c2ccnc(n2)Nc2cccc(c2)C1)NO | 900 nM | 700 nM | 900 nM | 1420 nM | – | –
